Laboratory results: publication PMC11677264 (Biochemistry, 2023)

Columns and labels:
[1] = target: T1, AmgK (N-acetylmuramic acid/N-acetylglucosamine kinase) (Pseudomonas aeruginosa, UniProt Q9I5U1); test: 2D-ITC, fit to ordered-sequential rate equation; format: biochemical
In short: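 AmgK in the calorimeter cell (650 nM with NAM, 300 nM with NAG) with ATP at 13.5 mM. Eighteen 1 μL injections of NAM or NAG (160 mM syringe stock), ~800 μM sugar at the start of each, spaced ≥1200 s. Run ~8–10 h with stirring, in duplicate. Thermograms converted to rate versus [ATP] versus [sugar] data sets and fitted to the ordered-sequential equation.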

[2] = target: T1, AmgK (N-acetylmuramic acid/N-acetylglucosamine kinase); test: pyruvate kinase/lactate dehydrogenase-coupled ATP-recycling assay, NADH at […] nm; format: biochemical
[3] = test system: Nc1ncnc2c1ncn2[C@@H]1O[C@H](COP(=O)(O)OP(=O)(O)OP(=O)(O)O)[C@@H](O)[C@H]1O; test: purified protein; details: saturating NAG 4 mM

T1 sequence (Q9I5U1 whole entry): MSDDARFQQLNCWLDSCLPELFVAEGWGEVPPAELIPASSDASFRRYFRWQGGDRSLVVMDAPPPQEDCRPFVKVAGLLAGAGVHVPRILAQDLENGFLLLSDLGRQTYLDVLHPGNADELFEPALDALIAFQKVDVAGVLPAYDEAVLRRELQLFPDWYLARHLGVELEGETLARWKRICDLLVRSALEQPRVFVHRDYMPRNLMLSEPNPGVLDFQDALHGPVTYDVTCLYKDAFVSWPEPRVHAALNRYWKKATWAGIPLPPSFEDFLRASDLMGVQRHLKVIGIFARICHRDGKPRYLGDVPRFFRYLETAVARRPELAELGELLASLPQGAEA

With Nc1ncnc2c1ncn2[C@@H]1O[C@H](COP(=O)(O)OP(=O)(O)O)[C@@H](O)[C@H]1O [ADP] the Ki [1] was 694 ± 128 µM.
In the case of Nc1ncnc2c1ncn2[C@@H]1O[C@H](COP(=O)(O)OP(=O)(O)NP(=O)(O)O)[C@@H](O)[C@H]1O [AMP-PNP], the Ki [2] is reported as 471 ± 169 µM.
Compound “AmgK (N-acetylmuramic acid/N-acetylglucosamine kinase) (Pseudomonas aeruginosa PAO1)” has a Km [3] of 70 ± 12 µM.
